Laboratory results reported in paper PMC12324215 (bioRxiv, 2025).

What was measured:
[1] = system: T. brucei brucei 449 (strain: Lister 427, bloodstream form); test: Trypanosome cell survival assay; assay type: cell-based; conditions: Trypanosoma brucei, 24 h, read-out: EC50 (24 h)
Tpx WT/inhibitor complex = biological target: T1, Tpx WT/inhibitor complex (Trypanosoma brucei brucei, UniProt O77404); test: SEC-MALS of Tpx/inhibitor complexes; assay type: binding, T. brucei; conditions: SEC-MALS at 100 μM protein concentration
T1 sequence (O77404 with tags, fused parts or gaps): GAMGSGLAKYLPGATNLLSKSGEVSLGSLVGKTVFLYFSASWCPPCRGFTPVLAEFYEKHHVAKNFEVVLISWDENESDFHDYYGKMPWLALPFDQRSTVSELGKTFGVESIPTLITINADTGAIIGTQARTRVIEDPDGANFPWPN
Procedure, shortened: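 Covalent complexes were formed as for ITC (TCEP-reduced Tpx, 3-fold excess inhibitor, 30 min, 25 °C) and SEC-purified. 100 µM complex was run on Superdex 75 10/300 in 25 mM NaPi pH 7.5, 150 mM NaCl at 0.5 ml/min, room temperature. Molar mass came from multi-angle light scattering plus refractive index detection, using a Zimm model.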

Structure (SMILES): O=c1[nH]c(CCl)nc2scc(-c3ccc(C(F)(F)F)cc3)c12 [CtFT, 2-(Chloromethyl)-5-(4-(trifluoromethyl)phenyl)thieno[2,3-d]pyrimidin-4(3H)-one]
- EC50 [1]: 2200 ± 600 nM
- oligomeric state of Tpx/inhibitor complex (Tpx WT/inhibitor complex): remained monomeric

Structure (SMILES): O=c1[nH]c(CCl)nc2scc(-c3ccccc3)c12 [CPT, 2-(Chloromethyl)-5-phenylthieno[2,3-d]pyrimidin-4(3H)-one]
- EC50 [1]: 600 ± 300 nM
